Results published in ChEMBL document CHEMBL3046255, “Moluccensins R-Y, limonoids from the seeds of a mangrove, Xylocarpus moluccensis” (2012).

Assays:
Format in all cases: functional
[1] = tested on: Brontispa longissima; test: Antifeedant activity against third-instar larvae of Brontispa longissima at 1 mg/mL after 24 hr by conventional leaf disk method
How it was run: (§1)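 Third-instar larvae exposed to test material at 1 mg/mL. Antifeedant rate is given as percent, mean ± SD, and is read after 24 h […] and 48 h […].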

[2] = tested on: Brontispa longissima; test: Insecticidal activity against third-instar larvae of Brontispa longissima assessed as mortality at 1 mg/mL after 9 days
[3] = tested on: Brontispa longissima; test: Antifeedant activity against third-instar larvae of Brontispa longissima at 1 mg/mL after 48 hr by conventional leaf disk method; how it was run: as §1
[4] = tested on: Brontispa longissima; test: Antifeedant activity against third-instar larvae of Brontispa longissima after 24 hr by conventional leaf disk method
How it was run: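 Value is an AFC50: the concentration giving 50% antifeedant activity against third-instar larvae after 24 h exposure.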

Row | SMILES | Activity [1] | Activity [2] | Activity [3] | AFC50 [4]
1 | COC(=O)[C@H](O)[C@H]1C(C)(C)C(=O)[C@@H]2CC3=C4CC(=O)O[C@@H](c5ccoc5)[C@]4(C)CC[C@@H]3[C@@]1(C)C2=O [6-HYDROXYMEXICANOLIDE] | 76.6% | 20.7% | 69.3% | –
2 | COC(=O)[C@H](O)[C@H]1C(C)(C)[C@H](OC(=O)C(C)C)[C@]2(O)CC3=C4CC(=O)O[C@@H](c5ccoc5)[C@]4(C)CC[C@@H]3[C@@]1(C)C2=O [MOLUCCENSIN R] | 69.6% | 17% | 62.1% | –
3 | CCC(C)C(=O)O[C@H]1C(C)(C)[C@H]([C@@H](O)C(=O)OC)[C@]2(C)C(=O)[C@@]1(O)CC1=C3CC(=O)O[C@@H](c4ccoc4)[C@]3(C)CC[C@@H]12 (stereo partly drawn) [MOLUCCENSIN S] | 42.3% | 48.2% | 44.1% | –
4 | COC(=O)C[C@H]1C(C)(C)[C@H](OC(C)=O)[C@]2(O)CC3=C4CC(=O)O[C@@H](c5ccoc5)[C@]4(C)CC[C@@H]3[C@@]1(C)C2=O [2-HYDROXYFISSINOLIDE] | 93.7% | 34.4% | 91.5% | 94 µg/mL
